The data set in a line: Toxicity liver stage against HepG2, at 10uM. The note with it: human, HepG2-A16-CD81EGFP cells; read-out: INHIBITION
Type of data set: cell-based. Set-up: test concentration 10 uM, cell line HepG2-A16-CD81EGFP. In a few lines: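 Uninfected HepG2-A16-CD81EGFP cells, 3 × 10^3 per well, 1536-well, plated on prespotted compound at 10 μM final, parasite-free screening media added to match infected plates; puromycin 10 μM positive, DMSO 0.5% negative; run in parallel with 48 h PbLuc assay at 37 °C, 5% CO2; viability by CellTiter-Glo luminescence, normalized to controls.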
For `COc1ccc(C(=O)c2cnc(C(C)C)n2C)cc1`, the cytotoxicity at 10 µM was 15.5%.
The figure for `c1cc(-c2c[nH]c([C@@H]3COCCN3C3CCOCC3)n2)ccn1` is -0.113%.
Take `CC(C)(C)CC(=O)NC[C@H]1OC[C@@H](NC2CCC(F)(F)CC2)[C@@H]1O`: the cytotoxicity at 10 µM is -1.23%.
Next, `CNc1c(NCc2ccco2)c(=O)c1=O`: -10.6%; `CCCc1nc(N2CCN(CC)CC2)c2c(n1)c(C)nn2CC`: -9.41%.
The figure for `CN(C)c1cc(C2CCCN2)ccn1` (centres undefined) is 5.8%.
Next, `O=C(c1ccncc1)N1CCC(Cc2cnc3[nH]ccc3c2)CC1`: -1.86%.
As for `Cc1ccccc1CNC(=O)c1ccccc1-n1cnc(CN)c1`, the cytotoxicity at 10 µM was -7.22%.
Next, `Cc1cn[nH]c1C1CCCCN1C(=O)CCc1c(C)n[nH]c1C` (centres undefined): -10.5%; `CCOCCC(=O)Nc1cccc(Cl)c1COC`: -3.81%; `CC(Nc1cccc(F)c1C#N)c1cccc(S(N)(=O)=O)c1` (centres undefined): 12.8%.
Take `CN(Cc1ccccn1)C(=O)C(c1ccccc1)N1CCSCC1` (centres undefined): the cytotoxicity at 10 µM is -9.71%.
On to `COc1c(CNC(C)c2sc(C)nc2C)c(C(C)C)nn1C` (centres undefined), for which the cytotoxicity at 10 µM was 7.97%.
Next, `Cc1cnc(C(=O)N2CCOCC2C)cn1` (centres undefined): -3.83%.
The figure for `COc1ncc(NCc2cccc(C#N)c2)cc1C(N)=O` is 5.85%.
Regarding `CCN(C(=O)CS(=O)(=O)c1cc(OC)c(OC)cc1C)C1CC1`, the cytotoxicity at 10 µM is -3.91%.
Next, `O=C(Cc1cccnc1)NCCS(=O)(=O)c1ccccc1F`: 6.72%.
The figure for `COc1ccc(NC(=O)NCC(C)N2CCc3ccccc32)cc1` (centres undefined) is -2.42%; for `CCNC(=O)NC(C)c1nc(-c2ccc(Br)cc2)no1` (centres undefined) it is 14.7%.
Next, `CCc1csc(C2CCCN(C(=O)CCn3cc(C)cn3)C2)n1` (centres undefined): 1.82%.
Take `CC(C(=O)N(C)C)N1CCCN(C(=O)Oc2ccccc2)CC1` (centres undefined): the cytotoxicity at 10 µM is -0.37%.
The figure for `O=C(CCCn1cncn1)N1CCCCC1c1nccs1` (centres undefined) is 8.6%.
Next, `CN(C(=O)CN1CCC(c2cc3ccccc3[nH]2)CC1)C1CC1`: 1.95%; `CNS(=O)(=O)CC(=O)NC(C)Cc1ccccc1Br` (centres undefined): 13.7%.
Next, `CN(Cc1nccn1C)C(CO)c1cccc(Br)c1` (centres undefined): -1.29%.
Take `Cc1cnc(CCN(C)C(=O)c2cccc(N(C)C)c2)s1`: the cytotoxicity at 10 µM turned out to be 2.05%.
The figure for `CN(C)c1nccc(N(C)C2CCOCC2)n1` is 3.13%; for `N#Cc1c(F)cccc1N1CCN(S(=O)(=O)c2cccs2)CC1` it is 14.2%.
The figure for `CS(=O)(=O)c1ccc(CNCC2CCN(CCO)CC2)cc1` is -18.8%; for `COCCCNc1nc(CNC(C)=O)cc(-c2ccco2)n1` it is -5.52%; for `CC(C)[C@H](NS(C)(=O)=O)C(=O)NCc1cc(-c2ccccc2)n[nH]1` it is -8.94%.
Next, `N[C@H]1CN(C(=O)CCc2cc(Cl)no2)C[C@@H]1c1ccccc1`: -7.03%; `Cc1nc(CN2CCCn3nc(CNC(=O)C4CCC4)cc3C2)co1`: 3.26%.
With `CCCc1ccc(CN2CCN(C(=O)CC(C)C)[C@@H]3CS(=O)(=O)C[C@@H]32)o1`, the cytotoxicity at 10 µM worked out at 5.31%.
In the case of `Cc1ccc2oc(=O)n(CCC(=O)N3CCC4(CN(C)C(=O)O4)C3)c2c1` (centres undefined), the cytotoxicity at 10 µM is 1.66%.
Next, `Cc1nc(CN(C)C(=O)c2cccc(CC3CCNCC3)c2)no1`: -5.56%; `COc1ccc(N2CCN(C(=O)C3CN(C)C(=O)N3)CC2(C)C)cc1` (centres undefined): 0.254%; `COCCC(=O)NCc1cccnc1-n1cnc2ccccc21`: -8.42%.
For `CC(C)N1CCC(C(=O)N2CCCN(c3ccccc3)CC2)CC1`, the cytotoxicity at 10 µM worked out at 7.4%.
Next, `N[C@H]1CN(C(=O)c2ccccc2OCCc2ccccc2)C[C@@H]1C1CC1`: -2.68%; `O=C(NC1CCOC1)c1cccc(S(=O)(=O)NCCCc2ncc[nH]2)c1` (centres undefined): -2.26%.
Next, `Cc1cnc(C(=O)N2CCCC(c3nccn3Cc3cscn3)C2)cn1` (centres undefined): -7.92%; `OC1(CN2CCCCC2)CCN(c2cc(C(F)(F)F)ccn2)C1` (centres undefined): -2.22%; `COc1nc(C)c(C(=O)NCc2cc(N3CCOCC3)ncn2)s1`: 12.9%.
Consider `OCc1csc(N2CCCN(Cc3ccc(F)cc3)CC2)n1`, for which the cytotoxicity at 10 µM was -2.58%.
The figure for `COc1cccc(Cn2cc(C3=CCN(CC(=O)N(C)C)CC3)cn2)c1` is -13.1%; for `CCN1CC(C(=O)N2CCN(c3nsc4ccccc34)CC2)CCC1=O` (centres undefined) it is 16.2%.
The figure for `CCC1(C(=O)O)CCCN(C(=O)c2ccc(N3CCN(C)CC3)cc2)C1` (centres undefined) is -2.35%; for `O=S1(=O)COCCN1Cc1ccc(F)cc1Cl` it is 14.7%; for `O=c1cnc2ccccc2n1CCCn1ccnc1` it is -3.85%.
The figure for `CC(C)Cc1ncc2c(n1)CN(c1nc3ccccc3cc1CO)C2` is 1.18%; for `CCN(CC)C(=O)[C@@H]1C[C@H](n2cc(-c3ccccn3)nn2)CN1` it is -20.6%.
Regarding `CCCC(=O)Nc1cccc(C(=O)N(C)CCCC2CCCO2)c1` (centres undefined), the cytotoxicity at 10 µM was found to be 1.03%.
Next, `NC(=O)c1cccc(CC2CCN(C(=O)CCCN3CCOCC3)C2)c1` (centres undefined): -11.3%; `CN1CCC(c2ncc3c(n2)CCN(C(=O)CC2C=CCC2)C3)CC1` (centres undefined): 1.68%; `CC(C)OCCN1CCN(C(C)c2nc(C3CC3)no2)CC1` (centres undefined): 2.07%.
`CC(C)c1nc(C2CCCN2Cc2nnc(C3CCC3)o2)no1` (centres undefined): the cytotoxicity at 10 µM was -15.6%.
The figure for `Cc1nc(CNC(=O)NCC(O)c2ccc(F)cc2)cs1` (centres undefined) is -10.4%; for `Cn1cc(C(=O)N2CCSc3ccccc32)ccc1=O` it is -22.9%; for `Cc1cnn(C2CCCN(C(=O)CCc3cscn3)C2)c1` (centres undefined) it is -12.9%.
Next, `O=C(NCCN1CCCC1)C1(c2ccc(Cl)cc2)CCOCC1`: -2.16%; `CCc1ccc(C(=O)N2CCCC(n3nc(C)nc3C)C2)o1` (centres undefined): -7.8%.
For the compound `c1ccc(-c2nc(CNCCn3cccn3)cs2)nc1`, the cytotoxicity at 10 µM was -21.1%.
Take `CCN1CCN(C2CCN(Cc3nc(C4CC4)no3)CC2)C1=O`: the cytotoxicity at 10 µM was -2.69%.
The figure for `COc1cccc2cc(CNC(=O)N3CCOC(C)(C)C3)oc12` is -14.8%.
Regarding `CN1CCOC(CNCc2coc(-c3cccc(Cl)c3)n2)C1` (centres undefined), the cytotoxicity at 10 µM was -15.9%.
Next, `Cc1cnn(C2CCCN(C(=O)Cc3n[nH]c4ccccc34)C2)c1` (centres undefined): -6.8%; `O=C(NCCN1CCCCCC1=O)c1ccc(=O)[nH]n1`: -19.3%.
The figure for `NC(=O)NC(=O)CCN1CCN(c2nccs2)CC1` is -33.6%.
The figure for `COc1ncccc1C(=O)N1CCC(Nc2ccc(C)nn2)CC1` is -18.1%.
As for `CCN1CCN(C(=O)NCc2cccnc2-n2cccn2)CC1`, the cytotoxicity at 10 µM is -7.97%.
Turning to `COc1ncccc1CNC(=O)c1ccco1`, the cytotoxicity at 10 µM is -8.48%.
The figure for `c1cncc(-c2noc(CN3CCCCC3Cn3cccn3)n2)c1` (centres undefined) is -2.42%; for `Cc1cc(CN(C)C(=O)c2ccc(OCC(F)(F)F)nc2)no1` it is -6.19%; for `Cc1nn(C)c(N(C)C)c1CNCc1ccccc1Cn1cccn1` it is -8.06%.
Next, `Cc1cnn(CC2CCCCN2CC(=O)Nc2nc(C)cs2)c1` (centres undefined): 0.109%; `COc1ccc(CNC(=O)NCCCNS(C)(=O)=O)cc1OC`: -10.6%.
The figure for `CC(=O)Nc1nc(C(=O)NCc2ccc(N3CCCCC3)cc2)cs1` is -2.75%.
In the case of `O=C(CCNc1ncccn1)N1CCCN(c2nccs2)CC1`, the cytotoxicity at 10 µM was -14.3%.
With `CC(Cn1cccn1)NCc1csc(Cc2ccccc2)n1` (centres undefined), the cytotoxicity at 10 µM was -8.15%.
The figure for `COc1cc(C(=O)N2CCCC(c3cc(C)[nH]n3)C2)cc(OC)c1C` (centres undefined) is -10.5%; for `Cc1ccc(OCCCC(=O)NC(C)c2nnc3n2CCC3)cc1` (centres undefined) it is -15%.
The figure for `Cc1cnc(C(=O)NCc2cccnc2OC(C)C)cn1` is -23.4%; for `O=C1COc2c(cccc2C(=O)N2CCCC2Cn2cccn2)N1` (centres undefined) it is -4.47%.
The figure for `Cc1ccc(CC(=O)N2CCCC(c3cc(C)[nH]n3)C2)cn1` (centres undefined) is -7.2%; for `CCc1ncc(C(=O)N2CCCCC2Cn2cccn2)s1` (centres undefined) it is -2.48%.
For the compound `Cc1ncc2c(n1)CN(Cc1nc3ccccc3o1)CC2`, the cytotoxicity at 10 µM is -0.602%.
Next, `CCc1nc(C2CCCN2C(=O)C2=COCC2)no1` (centres undefined): 8.64%; `CC(c1cccc(S(N)(=O)=O)c1)N(C)CCc1ccccc1` (centres undefined): -12%.
The figure for `Cc1nc(CN2CCN(CC(=O)Nc3c(C)cccc3C)CC2)no1` is -3.1%; for `CC(C)c1nnc2n1CCN(CC(=O)Nc1nncs1)C2` it is -4.02%; for `CCC(CN1CCCC1)n1cncc1-c1cnn(-c2ccccc2)c1` (centres undefined) it is 5.87%.
With `Cc1cccc(-c2noc(C)c2C(=O)NC2CCCOC2)c1` (centres undefined), the cytotoxicity at 10 µM came out at 5.2%.
For `CN(C)Cc1cc(=O)n2c(n1)CN(C(=O)Cc1ccsc1)CCC2`, the cytotoxicity at 10 µM was -4.43%.
Next, `CCOCC1CN(S(=O)(=O)N(C)C)Cc2cnn(C)c21` (centres undefined): -4.2%; `FC1(F)CCN(Cc2ccccn2)CC12CCN(c1cnccn1)C2` (centres undefined): -108%; `CN(C)C(=O)CN1C[C@H]2CC[C@@H](C1)N(Cc1ccc3nsnc3c1)C2`: 2.3%.
The figure for `COC(=O)Cn1c(=O)[nH]c2cn(-c3cccc(Cl)c3)c(=O)n21` is -1.39%; for `Cc1nc(C(C)n2cc3[nH]cccc-3c2=O)cs1` (centres undefined) it is -3.13%.
